Assay results: ChEMBL document CHEMBL1157759, “Discovery of GS-9131: Design, synthesis and optimization of amidate prodrugs of the novel nucleoside phosphonate HIV reverse transcriptase (RT) inhibitor GS-9148” (Bioorg Med Chem, 2010)

Legend:
[1] = Clearance in iv dosed Beagle dog after 24 hrs; settings: in vivo
[2] = Oral bioavailability in Beagle dog; settings: in vivo
[3] = system: PBMC; assay: Metabolic stability in cathepsin A-overexpressing human PBMC assessed as compound degradation per ug of protein at 10 uM after 120 mins by scintillation counting; settings: 2 h, 30 µM
[4] = system: Human immunodeficiency virus 1; assay: Antiviral activity against HIV1 3B infected in human MT2 cells assessed as inhibition of virus-induced cytopathic effect after 5 days by XTT assay; type: functional, organism-based
[5] = Half life in dog intestine S9 fraction at 2 uM by LC/MS/MS analysis; settings: for half-life at 2 µM: intestine S9 fraction, t1/2
[6] = Cytotoxicity against human MT2 cells after 5 days by XTT assay
[7] = Half life in dog hepatocytes at 2 uM by LC/MS/MS analysis; settings: for half-life at 2 µM: t1/2; for t1/2: 2 µM
[8] = Hydrolytic stability assessed as compound degradation per ug of protein at 10 uM after 90 mins by scintillation counting in presence of human recombinant cathepsin A; settings: 1.5 h
[9] = Bioavailability in iv dosed Beagle dog; settings: in vivo
[10] = Half life in human intestine S9 fraction at 2 uM by LC/MS/MS analysis
[11] = Half life in human hepatocytes at 2 uM by LC/MS/MS analysis; settings: t1/2
[12] = system: PBMC; assay: Drug metabolism in Beagle dog PBMC assessed as 5-[(6-Amino-purin-9-yl)-4-fluoro-2,5-dihydro-furan-2-yloxymethyl] phosphonic acid diphosphate level after 5 hrs; type: ADME, cell-based, Canis lupus familiaris
How it was run: (§1)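 Beagle dogs were given a single oral dose of 3 mg/kg. The prodrug was followed in plasma. The parent diacid and its active diphosphate metabolite were followed inside isolated PBMCs over time after dosing. Plasma half-life and PBMC-to-plasma levels were derived from these time-course profiles.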

[13] = biological target: T1, DNA polymerase subunit gamma-1 (Homo sapiens) (UniProt P54098); assay: Inhibition of human recombinant DNA polymerase gamma by scintillation counting
T1 sequence (whole entry): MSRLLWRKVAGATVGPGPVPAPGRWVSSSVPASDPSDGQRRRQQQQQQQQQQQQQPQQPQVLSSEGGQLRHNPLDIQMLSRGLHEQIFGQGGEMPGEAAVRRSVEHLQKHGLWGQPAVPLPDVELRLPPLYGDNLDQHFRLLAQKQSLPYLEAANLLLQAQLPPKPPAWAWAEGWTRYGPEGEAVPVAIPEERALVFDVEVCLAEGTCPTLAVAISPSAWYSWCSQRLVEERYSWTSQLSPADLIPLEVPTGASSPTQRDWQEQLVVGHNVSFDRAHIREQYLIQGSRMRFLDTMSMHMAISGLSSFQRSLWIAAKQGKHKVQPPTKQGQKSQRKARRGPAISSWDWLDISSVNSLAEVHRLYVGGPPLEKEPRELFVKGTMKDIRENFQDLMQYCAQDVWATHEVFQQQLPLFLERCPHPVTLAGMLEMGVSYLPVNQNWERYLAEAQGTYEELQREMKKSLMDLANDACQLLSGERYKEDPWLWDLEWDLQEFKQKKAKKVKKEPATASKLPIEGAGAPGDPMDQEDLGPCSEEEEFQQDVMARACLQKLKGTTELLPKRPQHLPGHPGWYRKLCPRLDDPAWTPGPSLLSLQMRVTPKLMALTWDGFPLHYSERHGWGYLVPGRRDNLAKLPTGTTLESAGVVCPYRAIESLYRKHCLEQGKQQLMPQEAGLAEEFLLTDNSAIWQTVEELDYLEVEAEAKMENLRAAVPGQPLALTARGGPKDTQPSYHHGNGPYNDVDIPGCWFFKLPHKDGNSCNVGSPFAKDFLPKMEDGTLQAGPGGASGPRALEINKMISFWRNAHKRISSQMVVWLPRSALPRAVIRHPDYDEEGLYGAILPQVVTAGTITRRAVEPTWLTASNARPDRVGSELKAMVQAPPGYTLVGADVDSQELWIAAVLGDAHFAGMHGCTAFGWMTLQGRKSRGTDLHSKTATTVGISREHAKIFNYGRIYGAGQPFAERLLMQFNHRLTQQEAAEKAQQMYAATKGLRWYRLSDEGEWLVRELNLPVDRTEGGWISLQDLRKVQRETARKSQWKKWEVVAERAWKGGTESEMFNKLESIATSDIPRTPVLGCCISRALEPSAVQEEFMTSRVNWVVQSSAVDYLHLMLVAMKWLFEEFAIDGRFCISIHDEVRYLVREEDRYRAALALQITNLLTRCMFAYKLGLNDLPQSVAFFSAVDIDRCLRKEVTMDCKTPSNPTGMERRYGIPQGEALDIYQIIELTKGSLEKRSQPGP

[14] = biological target: Human immunodeficiency virus type 1 reverse transcriptase (Human immunodeficiency virus 1, UniProt Q72547); assay: Inhibition of HIV1 reverse transcriptase
[15] = Selectivity for inhibition of HIV wild type reverse transcriptase over inhibition of human recombinant DNA polymerase gamma
[16] = Cytotoxicity against human HepG2 cells assessed as inhibition of mitochondrial DNA replication after 14 days; settings: read-out: MTC50
[17] = Drug metabolism in Beagle dog assessed as ratio of GS-9148 level in PBMC to plasma at 3 mg/kg, po up to 20 mins; type: ADME, organism-based, Canis lupus familiaris; parameters: dose 3 mg/kg, route oral; settings: in vivo, 2 h, in the assay text read “up to 2 hrs” for “up to 20 mins”; how it was run: as §1
[18] = Human immunodeficiency virus 1, 3B, MT2, 120 h

| Structure (SMILES) | clearance at 24 h [1] | Activity [3] | half-life at 2 µM [5] | CC50 at 120 h [6] | half-life at 2 µM [7] | Activity [8] | EC50 ([4]; mt2) | other results |
| --- | --- | --- | --- | --- | --- | --- | --- | --- |
| CC(C)OC(=O)[C@H](C)N[P@](=O)(CO[C@H](C)Cn1cnc2c(N)ncnc21)Oc1ccccc1 [TENOFOVIR ALAFENAMIDE] | 37.2 mL/min/kg |  |  |  |  |  |  | bioavailability [2]: 21% |
| CC(C)COC(=O)[C@H](Cc1ccccc1)NP(=O)(CO[C@@H]1C=C(F)[C@H](n2cnc3c(N)ncnc32)O1)Oc1ccccc1 (some centres not stated) | 61.7 mL/min/kg | 31 pmol/min | 8.3 min | 38300 nM | 28 min | 29655 pmol/min |  | EC50 [4, 18]: 6 nM; bioavailability [2]: 2.6% |
| C[C@H](NP(=O)(CO[C@@H]1C=C(F)[C@H](n2cnc3c(N)ncnc32)O1)Oc1ccccc1)C(=O)OC1CCC1 (stereo in doubt; 18r(A)) [(2S)-CYCLOBUTYL 2-((((2R,5R)-5-(6-AMINO-9H-PURIN-9-YL)-4-FLUORO-2,5-DIHYDROFURAN-2-YLOXY)METHYL)(PHENOXY)PHOSPHORYLAMINO)PROPANOATE (ENANTIOMERIC MIX)] |  | 3.2 pmol/min |  |  | 140 min | 2527 pmol/min | > 45 nM | bioavailability [9]: 9.8%; t1/2 ([5]; s9, 2 µM, 2 µM): 32 min |
| CC(C)OC(=O)[C@H](C)NP(=O)(CO[C@@H]1C=C(F)[C@H](n2cnc3c(N)ncnc32)O1)Oc1ccccc1 (stereo in doubt; 24) [(2S)-ISOPROPYL 2-(((2R,5R)-5-(6-AMINO-9H-PURIN-9-YL)-4-FLUORO-2,5-DIHYDROFURAN-2-YLOXY)(PHENOXY)PHOSPHORYLAMINO)PROPANOATE (ENANTIOMERIC MIX)] |  | 20 pmol/min | 15 min | 139000 nM |  | 35000 pmol/min | 9.2 nM | half-life at 2 µM [10]: 106 min; half-life at 2 µM [11]: 159 min; t1/2 [7]: 103 min |
| Nc1ncnc2c1ncn2[C@@H]1O[C@H](OCP(=O)(O)OP(=O)(O)OP(=O)(O)O)C=C1F |  |  |  |  |  |  |  | Activity [12]: > 9 µM; Activity [13]: 100 µM; IC50 [14]: 1900 nM; fold change (FC) [15]: > 130 |
| Nc1ncnc2c1ncn2[C@@H]1O[C@H](OCP(=O)(O)O)C=C1F [GS-9148] |  |  |  | > 100000 nM |  |  |  | CC50 at 336 h [16]: > 300000 nM; EC50 [4, 18]: 10600 nM; Ratio [17]: 10 |
| C[C@H](NP(=O)(CO[C@@H]1C=C(F)[C@H](n2cnc3c(N)ncnc32)O1)Oc1ccccc1)C(=O)OC1CCC1.Cl.Cl (some centres not stated) |  | 19 pmol/min | 3.9 min |  | 52 min | 23997 pmol/min | 21 nM | bioavailability [9]: 18% |
| C[C@H](NP(=O)(CO[C@@H]1C=C(F)[C@H](n2cnc3c(N)ncnc32)O1)Oc1ccccc1)C(=O)OC1CCC1 (stereo in doubt; 18r) [(2S)-CYCLOBUTYL 2-((((2R,5R)-5-(6-AMINO-9H-PURIN-9-YL)-4-FLUORO-2,5-DIHYDROFURAN-2-YLOXY)METHYL)(PHENOXY)PHOSPHORYLAMINO)PROPANOATE (ENANTIOMERIC MIX)] | 46 mL/min/kg | 7.7 pmol/min | 25 min | 57000 nM |  | 18150 pmol/min | 36 nM | half-life at 2 µM [10]: 122 min; half-life at 2 µM [11]: 98 min; t1/2 [7]: 100 min |
